Measurements reported in ChEMBL document CHEMBL1152647, “Hybrid pharmacophore design and synthesis of isatin-benzothiazole analogs for their anti-breast cancer activity” (Bioorg Med Chem, 2009).
The source made the active and inactive calls. No cut-off for these calls is given here.

Assays:
MDA-MB-231 [1] = assay: Cytotoxicity against human MDA-MB-231 cells after 48 hrs by SRB assay; format: functional; conditions: MDA-MB-231, 48 h
Procedure, shortened: (§1)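 Cancer lines grown in RPMI 1640 with 10% FBS and 2 mM L-glutamine; 184B5 and MCF10A grown in supplemented mammary epithelial basal medium. 5000–10,000 cells/well seeded, 24 h at 37 °C and 5% CO₂. Seven serially diluted concentrations added, final DMSO ≤0.1%, 48 h exposure. Fixed with 10% TCA (final) at 4 °C, stained with 0.4% SRB, solubilized in 10 mM Tris, A515–564. Growth % = (Ti−Tz)/(C−Tz)×100; GI50 from sigmoidal variable-slope fit; triplicates, ≥2 independent experiments.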

MDA-MB-468 [2] = assay: Cytotoxicity against human MDA-MB-468 cells after 48 hrs by SRB assay; format: functional; conditions: MDA-MB-468, 48 h; procedure, shortened: as §1
MCF7 [3] = assay: Cytotoxicity against human MCF7 cells after 48 hrs by SRB assay; format: functional; conditions: MCF7, 48 h; procedure, shortened: as §1
[4] = Cytotoxicity against human 184B5 cells after 48 hrs by SRB assay; format: cell-based; procedure, shortened: as §1
[5] = Cytotoxicity against human MCF10A cells after 48 hrs by SRB assay; format: cell-based, MCF-10A; procedure, shortened: as §1
MCF-10A [6] = assay: Cell cycle arrest in human MCF10A cells assessed as accumulation at G2/M phase at 20 uM after 24 hrs by flow cytometry; format: functional, cell-based
Procedure, shortened: (§2)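 MCF7 or MCF10A cells treated with compound at 20 or 40 µM for 24 h, with DMSO-treated negative control. 2.0 × 10⁶ cells pelleted and fixed in ice-cold 70% ethanol (30 min to overnight, −20 °C), then washed in PBS. Stained 30 min at 37 °C with 100 µg/mL PI, 100 µg/mL RNase A, 0.3% NP-40 and 0.1% sodium citrate. DNA content read by flow cytometry; G0/G1, S and G2/M fractions taken from DNA histograms.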

MCF7 [7] = assay: Cell cycle arrest in human MCF7 cells assessed as accumulation at S phase at 20 uM after 24 hrs by flow cytometry (Rvb=17%); format: functional; procedure, shortened: as §2
MDA-MB-468 [8] = assay: Selectivity ratio of GI50 for human 184B5 cells to GI50 for human MDA-MB-468 cells
Procedure, shortened: (§3)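 Ratio of non-cancer to cancer GI50, each from 48 h SRB growth assays (seven concentrations, sigmoidal variable-slope fit, triplicates in ≥2 independent experiments).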

MCF7 [9] = assay: Cell cycle arrest in human MCF7 cells assessed as accumulation at G2/M phase at 20 uM after 24 hrs by flow cytometry (Rvb=12%); format: functional; procedure, shortened: as §2
MCF-10A [10] = assay: Cell cycle arrest in human MCF10A cells assessed as accumulation at S phase at 20 uM after 24 hrs by flow cytometry; format: functional, cell-based; procedure, shortened: as §2
MDA-MB-231 [11] = assay: Selectivity ratio of GI50 for human MCF10A cells to GI50 for human MDA-MB-231 cells; procedure, shortened: as §3
MCF7 [12] = assay: Cell cycle arrest in human MCF7 cells assessed as accumulation at G2/M phase at 40 uM after 24 hrs by flow cytometry; format: functional, cell-based; procedure, shortened: as §2

SMILES | GI50 (MDA-MB-231 [1]) [µM] | GI50 (MDA-MB-468 [2]) [µM] | GI50 (MCF7 [3]) [µM] | GI50 at 48 h [4] [µM] | GI50 at 48 h [5] [µM] | Activity (MCF-10A [6]) | Activity (MCF7 [7]) | RatioGI50 (MDA-MB-468 [8]) | Activity (MCF7 [9]) | Activity (MCF-10A [10]) | RatioGI50 (MDA-MB-231 [11]) | Activity (MCF7 [12])
CN(C)CN1C(=O)C(=O)c2c(Br)cccc21 | 93.7 | 49 | 57.6 | 77.9 | 67.8 | – | – | – | – | – | – | –
CCN(CC)CN1C(=O)/C(=N\c2nc3ccc(C)cc3s2)c2c(Br)cccc21 | 28.7 | 43.1 | 30.2 | 34.3 | 16.1 | – | – | – | – | – | – | –
O=C1C(=O)N(CN2CCCCC2)c2cccc(Br)c21 | 30.2 | 35.3 | 31.4 | 85.2 | 66.9 | – | – | – | – | – | – | –
CN(C)CN1C(=O)C(=O)c2ccccc21 | 65.6 | 50.1 | 40.5 | 73.7 | 150 | – | – | – | – | – | – | –
CCN(CC)CN1C(=O)C(=O)c2ccccc21 | 60.6 | 35.9 | 44.1 | 41.7 | 73.6 | – | – | – | – | – | – | –
O=C1C(=O)N(CN2CCCCC2)c2ccccc21 | 38 | 24.1 | 41.2 | 68 | 41.8 | – | – | – | – | – | – | –
CCN(CC)CN1C(=O)C(=O)c2c(Br)cccc21 | 20.2 | 11.7 | 20.2 | 172 | 113 | inactive | 8% | 14.7 | 38% | inactive | 5.6 | –
O=C1C(=O)N(CN2CCOCC2)c2ccccc21 | 57.6 | 28.2 | 52.3 | 78.7 | 72.1 | – | – | – | – | – | – | –
O=C1C(=O)N(CN2CCCCC2)c2cccc(Cl)c21 | 26.5 | 82.8 | 51.2 | 93.7 | 70.7 | – | – | – | – | – | – | –
Cc1ccc2nc(/N=C3\C(=O)N(CN4CCOCC4)c4ccccc43)sc2c1 | 19.8 | 17.6 | 14.6 | 30.6 | 38.5 | inactive | inactive | – | inactive | inactive | – | Active
O=C1C(=O)N(CN(c2ccccc2)c2ccccc2)c2cccc(Br)c21 | 51.1 | 63.2 | 110 | 98.5 | 85.8 | – | – | – | – | – | – | –
Cc1ccc2nc(/N=C3\C(=O)N(CN(C)C)c4cccc(Br)c43)sc2c1 | 49 | 27.4 | 17.9 | 74.8 | 21.8 | – | – | – | – | – | – | –
Cc1ccc2nc(/N=C3\C(=O)N(CN(c4ccccc4)c4ccccc4)c4cccc(Cl)c43)sc2c1 | 54 | 85 | 24.3 | 67.8 | 70 | – | – | – | – | – | – | –
CCN(CC)CN1C(=O)/C(=N\c2nc3ccc(C)cc3s2)c2c(Cl)cccc21 | 20.4 | 27.3 | 19.2 | 87.8 | 43.9 | – | – | – | – | – | – | –
Cc1ccc2nc(/N=C3\C(=O)N(CN(c4ccccc4)c4ccccc4)c4ccccc43)sc2c1 | 34.1 | 17.7 | 39.1 | 27.2 | 34 | – | – | – | – | – | – | –
Cc1ccc2nc(/N=C3\C(=O)N(CN4CCCCC4)c4cccc(Br)c43)sc2c1 | 38.2 | 24 | 39.1 | 85.2 | 18.4 | – | – | – | – | – | – | –

SMILES | GI50 (MDA-MB-231 [1]) [µM] | GI50 (MDA-MB-468 [2]) [µM] | GI50 (MCF7 [3]) [µM] | GI50 at 48 h [4] [µM] | GI50 at 48 h [5] [µM] | Activity (MCF-10A [6]) | Activity (MCF7 [7]) | RatioGI50 (MDA-MB-468 [8]) | Activity (MCF7 [9]) | Activity (MCF-10A [10]) | RatioGI50 (MDA-MB-231 [11]) | Activity (MCF7 [12])
O=C1C(=O)N(CN2CCOCC2)c2cccc(Br)c21 | 29.7 | 54 | 65.6 | 79.5 | 82.3 | – | – | – | – | – | – | –
CCN(CC)CN1C(=O)/C(=N\c2nc3ccc(C)cc3s2)c2ccccc21 | 32.7 | 63.5 | 74.8 | 27.5 | 20.4 | – | – | – | – | – | – | –
Cc1ccc2nc(/N=C3\C(=O)N(CN(C)C)c4ccccc43)sc2c1 | 19.2 | 35.5 | 29.2 | 15.6 | 13.4 | – | – | – | – | – | – | –
Cc1ccc2nc(/N=C3\C(=O)N(CN4CCOCC4)c4cccc(Br)c43)sc2c1 | 94.6 | 24.8 | 12 | 29.9 | 33.2 | – | – | – | – | – | – | –
Cc1ccc2nc(/N=C3\C(=O)N(CN4CCCCC4)c4ccccc43)sc2c1 | 34.5 | 65.6 | 37.8 | 34.9 | 38.9 | – | – | – | – | – | – | –
Cc1ccc2nc(/N=C3\C(=O)N(CN4CCCCC4)c4cccc(Cl)c43)sc2c1 | 55.8 | 19.8 | 30.9 | 82.3 | 30.2 | – | – | – | – | – | – | –
CN(C)CN1C(=O)C(=O)c2c(Cl)cccc21 | 138 | 107 | 87.8 | 130 | 82.3 | – | – | – | – | – | – | –
Cc1ccc2nc(/N=C3\C(=O)N(CN4CCOCC4)c4cccc(Cl)c43)sc2c1 | 37.1 | 24 | 21.5 | 63.5 | 62.3 | – | – | – | – | – | – | –
O=C1C(=O)N(CN(c2ccccc2)c2ccccc2)c2cccc(Cl)c21 | 31.4 | 14.3 | 29.7 | 96.8 | 77.2 | – | – | – | – | – | – | –
CCN(CC)CN1C(=O)C(=O)c2c(Cl)cccc21 | 44.5 | 28.3 | 34 | 22.5 | 35 | – | – | – | – | – | – | –
CCN(CC)CCCC(C)Nc1ccnc2cc(Cl)ccc12 (stereo not drawn) [CHLOROQUINE] | – | – | – | 76.1 | 81.3 | – | – | – | – | – | – | –
O=C1C(=O)N(CN(c2ccccc2)c2ccccc2)c2ccccc21 | 24.8 | 21.5 | 23.7 | 33.7 | 73 | – | – | – | – | – | – | –
Cc1ccc2nc(/N=C3\C(=O)N(CN(C)C)c4cccc(Cl)c43)sc2c1 | 10.9 | 28.1 | 20.7 | 5.77 | 7.02 | – | – | – | – | – | – | –
Cc1ccc2nc(/N=C3\C(=O)N(CN(c4ccccc4)c4ccccc4)c4cccc(Br)c43)sc2c1 | 75.1 | 82.3 | 30.2 | 70.2 | 67.9 | – | – | – | – | – | – | –
O=C1C(=O)N(CN2CCOCC2)c2cccc(Cl)c21 | 61.5 | 61.5 | 29.2 | 79.8 | 78.5 | – | – | – | – | – | – | –
